Laboratory results from BindingDB's records for doi:10.1021/acsmedchemlett.0c00544 (Peking University Health Science Center, 2021).

Tests used:
[1] = biological target: T1, Signal transducer and activator of transcription 3 (Homo sapiens, UniProt P40763); experiment: Inhibition of IL-6 induced STAT3 transcriptional activity in human HEK-Blue IL-6 cells assessed as secreted embryonic alkaline phosphatase reporter gene expression measured after 20 hrs by microplate reader
In short: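 HEK-Blue IL-6 reporter cells were treated for 20 h. IL-6/JAK/STAT3 pathway activity was quantified from secreted SEAP using a detection reagent, with parallel MTT viability. Values are averages of three independent experiments.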

[2] = biological target: T1, Signal transducer and activator of transcription 3; experiment: Inhibition of IL-6 induced STAT3 transcriptional activity in human HEK-Blue IL-6 cells assessed as secreted embryonic alkaline phosphatase reporter gene expression by microplate reader
In short: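 HEK-Blue IL-6 reporter cells were treated for 20 h, and STAT3 pathway activity was quantified from secreted SEAP using a detection reagent. […] Values are averages of three independent experiments.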

T1 sequence (P40763 whole entry): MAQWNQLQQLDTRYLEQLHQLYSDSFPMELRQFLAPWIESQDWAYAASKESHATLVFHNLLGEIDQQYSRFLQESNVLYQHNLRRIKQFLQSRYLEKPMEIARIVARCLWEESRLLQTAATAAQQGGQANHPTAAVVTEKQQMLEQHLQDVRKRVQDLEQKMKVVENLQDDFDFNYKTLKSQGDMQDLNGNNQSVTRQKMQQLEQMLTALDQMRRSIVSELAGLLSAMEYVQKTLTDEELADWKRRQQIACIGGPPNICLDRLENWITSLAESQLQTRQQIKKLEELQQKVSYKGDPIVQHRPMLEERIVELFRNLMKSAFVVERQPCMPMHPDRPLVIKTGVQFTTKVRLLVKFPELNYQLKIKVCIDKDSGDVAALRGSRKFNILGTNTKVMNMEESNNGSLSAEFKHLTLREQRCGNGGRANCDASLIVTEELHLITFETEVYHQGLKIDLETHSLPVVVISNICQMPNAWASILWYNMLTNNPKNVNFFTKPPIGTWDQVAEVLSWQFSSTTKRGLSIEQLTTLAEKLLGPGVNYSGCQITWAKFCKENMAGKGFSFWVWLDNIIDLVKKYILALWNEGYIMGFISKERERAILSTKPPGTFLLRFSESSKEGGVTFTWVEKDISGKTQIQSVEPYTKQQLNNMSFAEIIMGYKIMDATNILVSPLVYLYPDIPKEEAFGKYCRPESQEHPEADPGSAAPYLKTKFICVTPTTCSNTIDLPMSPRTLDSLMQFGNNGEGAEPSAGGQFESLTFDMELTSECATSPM

Structure (SMILES)	IC50 [1] [µM]	IC50 [2] [µM]
CC(=O)Oc1ccccc1C(=O)Nc1ncc([N+](=O)[O-])s1 [Alinia]	9.8	9.98
C[C@H](NC(=O)/C(C#N)=C/c1cccc(Br)n1)c1ccccc1 [Wp 1066]	2.5	1.79
